GalR3 antag – blocks the human galanin receptor 3; O60755; HEK293 GalR3-CNG cAMP membrane potential fluorescence; galR3 body fused to GalR1 C-terminus; inhibition, % at 3 µM; hit rate 0.44% among 360,000; AID 651719;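 active = inhibition above the screen-wide average plus 3 SD, cut at about 13% in these data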;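 note: forskolin and galanin both at EC90 stimulate the cells; cAMP rise reported by CNG channel membrane potential dye signal; 0% = forskolin plus galanin with DMSO and 100% = forskolin alone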
OX1R antag-1 – antagonists of human orexin 1 receptor (OX1R); O43613; OX1R-expressing cells, FRET antagonist read-out; inhibition, % at 6.6 µM; hit rate 1.8% among 330,000; AID 485270; in the data active = inhibition mostly above about 38%, no sharp cut-off; inactive = mostly below about 40%;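 note: 0% = agonist challenge alone and 100% = reference antagonist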
Target sequence (O43613 whole entry, looked up): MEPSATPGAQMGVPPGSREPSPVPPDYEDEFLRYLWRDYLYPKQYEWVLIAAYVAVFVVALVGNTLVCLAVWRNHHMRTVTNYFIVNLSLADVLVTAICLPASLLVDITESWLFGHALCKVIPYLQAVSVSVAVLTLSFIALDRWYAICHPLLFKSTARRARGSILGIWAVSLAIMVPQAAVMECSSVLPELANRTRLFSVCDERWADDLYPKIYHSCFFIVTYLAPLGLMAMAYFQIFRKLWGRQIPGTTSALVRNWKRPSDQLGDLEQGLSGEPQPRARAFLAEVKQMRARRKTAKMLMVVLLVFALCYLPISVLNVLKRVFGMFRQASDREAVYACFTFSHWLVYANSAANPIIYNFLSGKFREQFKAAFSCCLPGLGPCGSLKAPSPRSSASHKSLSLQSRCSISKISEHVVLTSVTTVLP
CHO parental Ca – counter-screen for OX1R antagonists: effect in parental CHO cells. parental CHO-K1, ATP-induced calcium, Fluo-8 fluorescence. inhibition, % at 5.6 µM. hit rate 0.63% among 330,000;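 active = inhibition above that plate's mean sample inhibition plus 3 SD, cut at about 26% in these data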;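 note: 0% = ATP-challenged DMSO wells and 100% = DMSO wells without ATP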
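Test system: untransfected parental CHO cell line. Compound: one dose, 5.6 µM nominal. Detection: intracellular calcium via Fluo-8 no-wash fluorescent dye. Measure: % inhibition. Benchmarks: ATP-challenged DMSO wells low, unchallenged DMSO wells high.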
OX1R antag-2 – human HCRTR1 antagonism | O43613 | CHO/OX1R cells, Fluo-8 calcium fluorescence, orexin A | inhibition, % at 5 µM | hit rate 0.43% among 330,000;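 active = inhibition above its plate's threshold, mean inhibition of all tested compounds on the plate plus 3 SD, cut at about 37% in these data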;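 note: 0% = orexin A challenge wells and 100% = SB-334867-A antagonist wells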
TAAR1 antagonist – human TAAR1 antagonism; hit rate 1.5% among 360,000; CHO RD-HGA16 TAAR1, Fluo-8 calcium fluorescence, antagonist; Q96RJ0; inhibition, % at 3 µM;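 active = inhibition above a per-plate cutoff, the mean inhibition of test compounds on that plate plus 3 SD, cut at about 49% in these data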;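 note: 0% = DMSO plus EC80 beta-PEA response and 100% = DMSO alone without agonist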
Target sequence (Q96RJ0 whole entry, looked up): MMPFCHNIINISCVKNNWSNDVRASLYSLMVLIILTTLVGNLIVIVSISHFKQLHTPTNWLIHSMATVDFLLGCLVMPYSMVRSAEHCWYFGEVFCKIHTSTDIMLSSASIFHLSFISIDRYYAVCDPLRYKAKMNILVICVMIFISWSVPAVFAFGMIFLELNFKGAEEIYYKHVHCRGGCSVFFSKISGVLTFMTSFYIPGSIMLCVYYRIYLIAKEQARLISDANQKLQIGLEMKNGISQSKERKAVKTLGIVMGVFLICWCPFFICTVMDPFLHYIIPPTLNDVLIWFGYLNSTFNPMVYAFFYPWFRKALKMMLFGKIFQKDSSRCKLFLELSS
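Material: RD-HGA16 CHO cells with stable hTAAR1 and Gα16; Dosing: single nominal final test compound concentration of 3 µM; Schedule: seeding 17-24 h prior, 75-min 37 °C, 30-min RT dye loading; Detection: kinetic Fluo-8 calcium fluorescence measurement; Measure: % inhibition from peak post-agonist over basal fluorescence ratio; Benchmarks: vehicle and agonist controls.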
TAAR1 ag – human TAAR1 agonism. CHO RD-HGA16 TAAR1, Fluo-8 calcium fluorescence; vehicle wells 0%, saturating PEA agonist 100%. Q96RJ0. hit rate 0.99% among 360,000. activation, % at 3 µM;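 active = activation above the mean activation of all test compounds in the run plus 3 SD, cut at about 38% in these data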
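Assay system: CHO-derived RD-HGA16 cells with stable Gα16 and human TAAR1; timing: 17-24 h seeding, 75 min 37 °C dye, 30 min RT; read-out: % activation from peak over basal fluorescence ratio, DMSO-to-PEA scaled; measured by: kinetic Fluo-8 calcium fluorescence; benchmarks: low control DMSO, high control PEA (EC100); doses: 3 µM single concentration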
OX1R Fluo8 conf – confirmation of human orexin 1 receptor antagonists | AID 492963 | shares compounds with OX1R antag-2 | CHO/OX1R cells, orexin A calcium Fluo-8 fluorescence | inhibition, % at 5 µM | hit rate 38% among 1,100; in the data active = inhibition above about 29%;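 note: 0% = agonist challenge alone and 100% = reference antagonist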
CHO Ca triplic – counter-screen: parental CHO calcium response change, triplicate; shares compounds with OX1R antag-2; parental CHO-K1, ATP-induced calcium, Fluo-8 fluorescence; inhibition, % at 5.6 µM; hit rate 9.3% among 1,100; AID 492965;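 active = inhibition above a per-plate limit, the mean inhibition of that plate's test compounds plus 3 SD, cut at about 25% in these data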;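 note: 0% = ATP challenge with DMSO and 100% = DMSO without ATP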
OX1R HTRF conf – confirmation of human orexin 1 receptor antagonists, HTRF format; hit rate 49% among 1,800; OX1R-expressing cells, HTRF antagonist assay; inhibition, % at 6.6 µM; shares compounds with OX1R antag-1; in the data active = inhibition above about 55%;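 note: CHO cells expressing OX1R stimulated with orexin A at about EC80; 0% = agonist challenge alone and 100% = reference antagonist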
CHO-K1 HTRF cnt – signal in parental CHO-K1 cells, OX1R antagonist counter-screen; shares compounds with OX1R antag-1; HTRF counterscreen; inhibition, % at 6.6 µM; hit rate 48% among 1,800; AID 493232; in the data active = inhibition above about 17%;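 note: 0% = agonist challenge with vehicle and 100% = vehicle alone without agonist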
* = called active by the depositor; / = no result given. This is a sample that favours compounds with a hit; in the whole collection about 4.2% have one here.

SMILES	GalR3 antag	OX1R antag-1	CHO parental Ca	OX1R antag-2	TAAR1 antagonist	TAAR1 ag	OX1R Fluo8 conf	CHO Ca triplic	OX1R HTRF conf	CHO-K1 HTRF cnt
CS(=O)(=O)N(CC(=O)N1CCOCC1)c1cc(Cl)ccc1Cl	-4.7	19.7	-5.0	-6.7	-5.0	-0.9	/	/	/	/
Cc1cccc(Nc2nc(-c3cccs3)cs2)n1	-3.9	55.5	-46.2	-16.1	-3.3	9.9	/	/	/	/
Cc1cccc(CCNC(=O)CCc2nc(-c3ccccc3F)no2)c1	-0.9	14.9	-15.6	-3.0	-8.2	17.0	/	/	/	/
Cc1cccc(OCCSc2nc3ccccc3n2CCC(=O)O)c1	-9.5	97.3*	-3.2	31.6	-2.3	2.9	35.0*	2.7	83.0*	5.0
O=C(NC(Cc1c[nH]c2ccccc12)C(=O)N/N=C/c1cccnc1)c1cccs1 (configuration not stated)	10.1	71.0*	-17.6	37.1	0.3	6.0	24.1	-4.2	53.5	-0.2
Cc1ccsc1C(=O)OCC(=O)N(Cc1ccccc1)C(C)C	-5.2	76.2*	-27.0	39.9*	11.3	3.6	25.1	-7.5	67.5*	-1.5
O=C(CCNC(=O)c1ccco1)NCCN1C(=O)S/C(=C\c2ccc(F)cc2)C1=O	-1.8	46.9*	-11.6	44.9*	14.7	7.3	19.2	2.8	90.5*	23.6*
CCC(C)n1c(SCC(=O)NC2CC2)nc2ccccc2c1=O (configuration not stated)	-5.8	/	/	/	-24.2	1.0	/	/	/	/
Nc1nc(CSc2nnnn2-c2ccccc2)nc(N2CCCc3ccccc32)n1	-9.2	83.3*	-7.3	65.1*	38.1	10.7	29.5*	-0.4	44.1	-2.5
COc1cccc(OC)c1C(=O)Nc1nc(-c2ccccc2)cs1	-3.2	97.0*	-16.6	38.5*	-17.8	8.3	30.3*	-9.2	89.0*	5.1
COc1ccc(C2=NOC(C(=O)NCc3ccccn3)C2)cc1 (configuration not stated)	-3.9	23.3	-6.3	-21.5	7.7	1.1	/	/	/	/
CCOC(=O)C1CCCN(c2c(NCCCN(CC)c3cccc(C)c3)c(=O)c2=O)C1 (configuration not stated)	1.0	17.6	-33.4	-27.2	2.5	7.1	/	/	/	/
COc1cc2c(cc1OC)C(C1(O)CCCCC1)NCC2 (configuration not stated)	-7.3	/	/	/	-0.8	-0.6	/	/	/	/
CCC(=O)Nc1cc(NC(=O)CSc2ncc(-c3ccc(F)cc3)n2Cc2ccco2)ccc1C	-2.1	83.9*	-19.2	49.8*	15.2	9.0	36.3*	-19.9	63.1*	-4.7
O=C(O)[C@H]1CCCC[C@H]1C(=O)NCCNC(=O)[C@@H]1CCCC[C@@H]1C(=O)O	-5.4	-1.0	-1.9	5.8	-2.9	7.0	/	/	/	/
Cn1cc(/C=C(\C#N)C(=O)Nc2ccccc2O)c2ccccc21	/	67.8*	-8.3	56.7*	/	/	56.7*	9.6	89.4*	11.3
O=C(CCCOc1ccccc1)Nc1nc2ccccc2[nH]1	1.5	24.0	-7.5	-15.8	-18.0	0.2	/	/	/	/
CC(C)(C)C1CCc2c(sc(NC(=O)c3cc(C4CC4)on3)c2C#N)C1 (configuration not stated)	/	0.0	-12.0	-21.5	-3.8	-0.1	/	/	/	/
COc1cc(NC(=O)c2ccc(Br)cc2)ccc1NC(=O)c1cc2ccccc2o1	-10.2	-9.3	-2.2	-19.6	1.9	2.3	/	/	/	/
Cc1[nH]n(-c2ccccc2)c(=O)c1C=NCc1ccncc1	-1.3	9.3	-0.8	-5.8	-13.6	-0.1	/	/	/	/
Cc1ccc(C)c(N(CC(=O)NC2CCCC2)C(=O)c2oc(C(C)(C)C)cc2C)c1	-11.6	63.2*	7.3	94.7*	-23.7	3.8	47.2*	-2.5	71.2*	1.9
O=C(Oc1ccc2[nH]cc(CCN3C(=O)c4ccccc4C3=O)c2c1)c1ccco1	-2.0	44.1	-6.1	-4.7	36.4	14.1	/	/	/	/
CC(C)N(Cc1ccccc1)C(=O)CN1C(=O)NC(Cc2ccccc2)(c2ccccc2)C1=O (configuration not stated)	-0.2	80.5*	-16.9	27.7	-18.1	-1.1	42.0*	-13.8	86.7*	-14.7
CSc1cccc(NC(=O)C2CCCN(S(=O)(=O)c3cccs3)C2)c1 (configuration not stated)	-2.5	60.6*	-7.8	42.5*	39.9	0.4	50.1*	4.1	78.2*	-1.9
COc1ccccc1S(=O)(=O)CC(O)COc1ccccc1Cl (configuration not stated)	-0.8	8.9	-7.5	-2.8	-7.2	1.1	/	/	/	/
SMILES	GalR3 antag	OX1R antag-1	CHO parental Ca	OX1R antag-2	TAAR1 antagonist	TAAR1 ag	OX1R Fluo8 conf	CHO Ca triplic	OX1R HTRF conf	CHO-K1 HTRF cnt
CSc1cccc(NC(=O)C2CCCN2S(=O)(=O)c2ccc(Br)s2)c1 (configuration not stated)	-5.3	88.8*	-7.4	98.3*	-2.1	10.5	93.0*	-15.5	90.7*	-0.8
CC(C)(C)NC(=O)C(Cc1ccccc1)NS(=O)(=O)c1cccc2nsnc12 (configuration not stated)	-4.1	115.6*	-16.8	36.2	2.5	-0.3	19.1	-8.8	80.2*	16.9*
Nc1cccc(C#Cc2ccc3c(=O)c4ccccc4oc3c2)c1	3.5	72.4*	-33.3	51.5*	39.5	11.9	11.9	99.0*	49.5	8.4
Cc1nc2n[nH]c(N)c2nc1C	0.4	/	/	/	-8.3	0.6	/	/	/	/
O=C(NCc1ccco1)c1cc(-c2cccnc2)nc2ccccc12	-7.1	-0.3	-11.1	-26.2	21.9	7.1	/	/	/	/
CCOC(=O)CN1C(=O)N(c2ccccc2OC)S(=O)(=O)c2ccccc21	-13.1	12.7	-3.6	-7.0	3.5	-1.4	/	/	/	/
Cc1occc1-c1nnc(SCC(=O)NCCc2ccccc2)n1C(C)c1ccccc1 (configuration not stated)	-4.9	83.3*	-31.0	63.7*	8.3	6.3	29.6*	-7.9	77.1*	-4.4
O=C(OCC(=O)N1CCCc2ccccc21)c1cc(S(=O)(=O)N2CCOCC2)ccc1Cl	-5.1	30.6	-27.9	-28.4	47.2	8.8	/	/	/	/
COc1ccc(CCNC(=O)COc2ccc(-c3ccccc3)cc2)cc1OC	0.8	74.9*	-16.2	30.0	-12.4	-0.6	38.0*	38.7*	82.1*	5.5
COC(=O)C/C=C/[C@@H](C)[C@@H](/C=N/O[C@H](C)c1cn([C@@H]2COC[C@H]2O)nn1)NS(=O)(=O)c1ccc(C)cc1	/	20.8	-8.0	-7.7	/	/	/	/	/	/
